Experimental data: ChEMBL document CHEMBL4177753, “Structural Modification of Natural Product Ganomycin I Leading to Discovery of a α-Glucosidase and HMG-CoA Reductase Dual Inhibitor Improving Obesity and Metabolic Dysfunction in Vivo” (J Med Chem, 2018)
Calls of active or inactive are those of the source. The rule behind the calls is not given here.

Assays:
Mus musculus [1] = assay: Upregulation of Muc-1 mRNA expression in ob/ob mouse ileum at 3 mg/kg administered daily via oral gavage for 31 days by RNA-seq analysis; assay type: functional, organism-based
Mus musculus [2] = assay: Upregulation of Il10 mRNA expression in ob/ob mouse ileum at 3 mg/kg administered daily via oral gavage for 31 days by RNA-seq analysis; assay type: functional, organism-based
Mus musculus [3] = assay: Antiobesity activity in ob/ob mouse assessed as change in lean mass at 3 mg/kg administered daily via oral gavage for 31 days; assay type: functional, organism-based
Summary of the method: (§1)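 Male ob/ob mice, n = 10 per group, grouped by blood glucose and body weight. Daily gavage at 0.3, 1.0 or 3.0 mg/kg in soybean vehicle, with soybean vehicle controls and C57BL/6J controls. Body weight, cumulative food intake, LEE index, fat mass and lean mass recorded. Mean ± SEM, one-way ANOVA with Tukey test.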

Mus musculus [4] = assay: Antiobesity activity in antibiotic-treated ob/ob mouse assessed as reduction in weight gain at 3 mg/kg administered daily via oral gavage for 3 weeks; assay type: functional, organism-based
Summary of the method: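 Male ob/ob mice given drinking water with ampicillin (1 g/L), vancomycin and other antibiotics for three weeks. Groups of n = 8 were dosed at 3.0 mg/kg/day by mouth in soybean vehicle, alongside non-antibiotic ob/ob groups. Weight gain and food intake recorded.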

Mus musculus [5] = assay: Antifibrotic activity in ob/ob mouse assessed as decrease in TGF-beta1 expression in liver at 3 mg/kg administered daily via oral gavage for 31 days by immunohistochemical staining-based microscopic method; assay type: functional, organism-based
Mus musculus [6] = assay: Hypoglycemic activity in ob/ob mouse assessed as decrease in free diet blood glucose levels administered daily via oral gavage for 28 days; assay type: functional, organism-based
Summary of the method: (§2)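 Male ob/ob mice, n = 10 per group, daily gavage at 0.3, 1.0 or 3.0 mg/kg in soybean vehicle. Fasting and free-diet blood glucose and HbA1c measured.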

[7] = Inhibition of rat small intestinal mucosal alpha-glucosidase using p-nitrophenyl-alpha-D-glucopyranoside as substrate after 40 mins by colorimetric method
Summary of the method: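 Rat small intestinal mucosal α-glucosidase; several compound concentrations, each run three times in parallel; phosphate-buffer control replaces compound, blank replaces enzyme. Absorbance at 405 nm; % inhibition = blank-corrected OD of test versus control; IC50 derived from the concentration gradient.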

Mus musculus [8] = assay: Hypolipidemic activity in ob/ob mouse assessed as decrease in liver free fatty acid levels at 0.3 to 3 mg/kg administered daily via oral gavage for 31 days; assay type: functional, organism-based
Mus musculus [9] = assay: Toxicity in C57BL/6J mouse assessed as effect on free diet blood glucose levels at 30 mg/kg administered daily via oral gavage for 3 months; assay type: organism-based; details: in vivo
Summary of the method: (§3)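 Long-term safety study in C57BL/6J mice, 20 male and 20 female, sorted by gender, blood glucose and body weight into four groups (n = 10 each). Treated groups of each sex got 30.0 mg/kg daily by oral gavage in soybean vehicle. Vehicle groups got an equal volume of soybean. Dosing ran three months, with behavior, survival, body weight, blood glucose, liver function and organ coefficients recorded.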

[10] = Tmax in Sprague-Dawley rat at 2 mg/kg, po; assay type: ADME, organism-based; details: in vivo
Summary of the method: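 Six male Sprague-Dawley rats (0.21–0.23 kg) dosed orally at 2.0 mg/kg; blood from orbital vein at 0–16 h into heparinized tubes; plasma protein precipitated with methanol plus internal standard. Quantified by UPLC–Q-TOF MS, ESI positive, single ion monitoring (m/z 367.2637); linear range 0.54–107 ng/ml.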

Mus musculus [11] = assay: Toxicity in C57BL/6J mouse assessed as effect on survival at 30 mg/kg administered daily via oral gavage for 3 months; assay type: organism-based; details: in vivo; summary of the method: as §3
Mus musculus [12] = assay: Hypolipidemic activity in antibiotic-treated ob/ob mouse assessed as decrease in plasma free fatty acid levels at 3 mg/kg administered daily via oral gavage for 3 weeks; assay type: functional, organism-based
Summary of the method: (§4)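 Male ob/ob mice pretreated three weeks with ampicillin (1 g/L), vancomycin, neomycin, gentamycin and erythromycin. Groups of n = 8 given 3.0 mg/kg/day orally in soybean vehicle versus vehicle. Plasma and hepatic lipids, fasting glucose, OGTT (glucose 2 g/kg after overnight fast) and HbA1c measured.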

Mus musculus [13] = assay: Reduction of liver TNF-alpha levels in ob/ob mouse at 3 mg/kg administered daily via oral gavage for 31 days by DAPI staining/immunofluorescence-based confocal microscopic method; assay type: functional, organism-based
Summary of the method: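 Liver from ob/ob mice dosed at 3.0 mg/kg by gavage; tissue methanol-fixed, blocked in PBS with 5% BSA, stained with anti-TNFα (1:200) and Alexa Fluor 610 secondary (1:250), nuclei with DAPI; confocal imaging, per-cell TNFα expression quantified.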

Mus musculus [14] = assay: Antiobesity activity in ob/ob mouse assessed as reduction in weight gain at 3 mg/kg administered daily via oral gavage for 31 days relative to vehicle-treated control; assay type: functional; parameters: scale not given: the % may be the effect or the level left; summary of the method: as §1
Mus musculus [15] = assay: Antiobesity activity in ob/ob mouse assessed as reduction in LEE index at 3 mg/kg administered daily via oral gavage for 31 days relative to vehicle-treated control; assay type: functional, organism-based; summary of the method: as §1
Mus musculus [16] = assay: In vivo inhibition of alpha-glucosidase activity in ob/ob mouse assessed as accumulation of carbohydrate in lower part of small intestine at 3 mg/kg administered daily via oral gavage for 31 days; assay type: functional, organism-based
Mus musculus [17] = assay: Antiobesity activity in ob/ob mouse assessed as reduction in absolute fat mass at 3 mg/kg administered daily via oral gavage for 31 days; assay type: functional, organism-based; summary of the method: as §1
Neisseria = assay: Decrease in Neisseri levels in cecum of ob/ob mouse at 3 mg/kg administered daily via oral gavage for 31 days by 16S rRNA gene high-throughput sequencing method; assay type: functional, organism-based
Summary of the method: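 Male ob/ob mice dosed daily by gavage at 1.0 or 3.0 mg/kg, compared with vehicle group. DNA extracted from about 150 mg caecum contents. 16S rRNA V3–V4 region amplified and sequenced on Illumina HiSeq PE250. Community compared by NMDS/MRPP; discriminant taxa identified by LEfSe.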

Mus musculus [18] = assay: Hypoglycemic activity in ob/ob mouse assessed as decrease in HbA1c levels administered daily via oral gavage for 31 days; assay type: functional, organism-based; summary of the method: as §2
Mus musculus [19] = assay: Hypoglycemic activity in ob/ob mouse assessed as decrease in fasting blood glucose levels administered daily via oral gavage for 28 days; assay type: functional, organism-based; summary of the method: as §2
Mus musculus [20] = assay: Upregulation of Pparg mRNA expression in ob/ob mouse ileum at 3 mg/kg administered daily via oral gavage for 31 days by RNA-seq analysis; assay type: functional, organism-based
Mus musculus [21] = assay: Toxicity in C57BL/6J mouse assessed as effect on behavior at 30 mg/kg administered daily via oral gavage for 3 months; assay type: organism-based; details: in vivo; summary of the method: as §3
Mus musculus [22] = assay: Hypolipidemic activity in C57BL/6J DIO mouse assessed as decrease in serum total cholesterol levels at 0.3 to 3 mg/kg administered daily via oral gavage for 5 weeks; assay type: functional, organism-based
Summary of the method: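 High-fat-diet male C57BL/6J mice, n = 8 per group, daily gavage at 0.3–3.0 mg/kg in soybean vehicle for 5 weeks. Serum total cholesterol, triglycerides and free fatty acids measured.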

Mus musculus [23] = assay: Antiobesity activity in ob/ob mouse assessed as cumulative food intake at 3 mg/kg administered daily via oral gavage for 25 days relative to vehicle-treated control
Mus musculus [24] = assay: Hypoglycemic activity in antibiotic-treated ob/ob mouse assessed as decrease in blood glucose AUC at 3 mg/kg administered daily via oral gavage for 3 weeks by OGTT; assay type: functional, organism-based; summary of the method: as §4

For `CC(C)=CCC/C(C)=C/CCC1=C[C@H](c2ccc(C(C)(C)C)cc2)OC1=O`, the Activity (Mus musculus [1]) was “Active”, the Activity (Mus musculus [2]) was “Active” and the Activity (Mus musculus [3]) was “inactive”. The Activity (Mus musculus [4]) was “Active”, the Activity (Mus musculus [5]) was “Active” and the Activity (Mus musculus [6]) was “Dose-dependent effect”. For the same compound, the IC50 [7] was 60 nM, the Activity (Mus musculus [8]) was “Active” and the Activity (Mus musculus [9]) was “Non-Toxic”. The Tmax [10] was 7 h, the Activity (Mus musculus [11]) was “Non-Toxic” and the Activity (Mus musculus [12]) was “inactive”. The Activity (Mus musculus [13]) was “Active”, the Activity (Mus musculus [14]) was 68% and the Activity (Mus musculus [15]) was “Active”. The inhibition (Mus musculus [16]) was “Active”, the Activity (Mus musculus [17]) was “Active” and the Activity (Neisseria) was “Active”. The Activity (Mus musculus [18]) was “Dose-dependent effect”, the Activity (Mus musculus [19]) was “Dose-dependent effect” and the Activity (Mus musculus [20]) was “Active”. For the same compound, the Activity (Mus musculus [21]) was “Non-Toxic”, the Activity (Mus musculus [22]) was “Active” and the Activity (Mus musculus [23]) was 78%. For the same compound, the Activity (Mus musculus [24]) was “inactive”.
